Test results: ChEMBL document CHEMBL4138275, “Taccalonolide Microtubule Stabilizers Generated Using Semisynthesis Define the Effects of Mono Acyloxy Moieties at C-7 or C-15 and Disubstitutions at C-7 and C-25” (J Nat Prod, 2018)
Calls of active or inactive are those of the source. The calls are words filed in the database; no cut-off is given here.

Assays:
[1] = species: Sus scrofa; assay: Induction of porcine brain tubulin polymerization at 5 to 20 uM by turbidimetric method
Outline: (§1)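 Compound or vehicle (1% EtOH) added; samples prepared on ice, then warmed to 37 °C to start polymerization. Rate and extent followed turbidimetrically at 340 nm.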

[2] = system: NCI/ADR-RES; assay: Antitumor activity against human NCI/ADR-RES cells xenografted in athymic nude mouse administered via ip; type: functional, cell-based
[3] = system: HeLa; assay: Antiproliferative activity against human HeLa cells after 48 hrs by sulforhodamine B assay; type: functional, cell-based
Outline: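 HeLa cells (STR-validated) grown in BME with 10% FBS and gentamycin, seeded 2500/well, left to adhere overnight, then exposed to compounds for 48 h. Cell density read by sulforhodamine B staining. IC50 is the concentration giving 50% inhibition of cell density versus vehicle, fitted by nonlinear regression. Mean of 3 or 4 experiments, each in triplicate, ±SD.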

[4] = system: NCI/ADR-RES; assay: Antitumor activity against human NCI/ADR-RES cells xenografted in athymic nude mouse assessed as reduction in tumor growth at 40 ug administered intratumorally on day day 0, 3, 6, 10 and 14 measured on day 0 post dose; type: functional, cell-based
Outline: (§2)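 NCI/ADR-RES tumor fragments implanted s.c. in flanks of female athymic nude mice. At about 250 mm3 (100−465 mm3), mice were grouped (n = 7−9). Tumors were injected directly with 200 μL on days 0, 3, 6, 10 and 14: 20 μg in 10% EtOH/PBS, paclitaxel 40 μg in 1% Cremophor/EtOH in PBS, or vehicle. Volume = length × width × height by calipers.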

[5] = system: NCI/ADR-RES; assay: Antitumor activity against human NCI/ADR-RES cells xenografted in athymic nude mouse assessed as reduction in tumor growth at 40 ug administered intratumorally on day 0, 3, 6, 10 and 14 measured on day 12 to 14 post dose; type: functional, cell-based; outline: as §2
[6] = system: NCI/ADR-RES; assay: Antitumor activity against human NCI/ADR-RES cells xenografted in athymic nude mouse assessed as reduction in tumor growth at 40 ug administered intratumorally on day 0, 3, 6, 10 and 14 measured up to 14 days during compound dosing; type: functional, cell-based; outline: as §2
[7] = system: NCI/ADR-RES; assay: Antitumor activity against human NCI/ADR-RES cells xenografted in athymic nude mouse assessed as delay in tumor growth at 20 ug administered intratumorally on day 0, 3, 6, 10 and 14 measured up to 54 days starting from 5 days post last dose; type: functional, cell-based; outline: as §2
[8] = species: Sus scrofa; assay: Induction of porcine brain tubulin polymerization at 5 uM by turbidimetric method; outline: as §1
[9] = Toxicity in ip dosed athymic nude mouse harboring tumor; type: organism-based; conditions: in vivo
Outline: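 Dose tolerance was assessed in tumor-bearing mice carrying drug-sensitive or drug-resistant xenografts, with compound given by ip injection. A cumulative maximal tolerated dose was determined.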

[10] = system: HeLa; assay: Induction of microtubule stabilization in human HeLa cells assessed as formation of multiple aberrant mitotic spindle at 5 times IC50 after 18 hrs by indirect immunofluorescence assay; type: cell-based
Outline: (§3)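 HeLa cells treated for 18 h at 5-fold each compound's own antiproliferative IC50, with EtOH as vehicle control. Mitotic and interphase microtubules stained by indirect immunofluorescence with a β-tubulin antibody and viewed by fluorescence microscopy.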

[11] = system: HeLa; assay: Induction of microtubule stabilization in human HeLa cells assessed as bundling of interphase microtubule at 5 times IC50 after 18 hrs by indirect immunofluorescence assay; type: cell-based; outline: as §3
[12] = system: NCI/ADR-RES; assay: Antitumor activity against human NCI/ADR-RES cells xenografted in athymic nude mouse assessed as reduction in tumor growth at 20 ug administered intratumorally on day 0, 3, 6, 10 and 14 measured on day 10 post dose; type: functional, cell-based; outline: as §2
[13] = system: NCI/ADR-RES; assay: Antitumor activity against human NCI/ADR-RES cells xenografted in athymic nude mouse assessed as tumor volume at 20 ug administered intratumorally on day 0, 3, 6, 10 and 14 measured up to 45 days starting from 5 days post last dose; type: functional; outline: as §2
[14] = system: Mus musculus; assay: Toxicity in athymic nude mouse xenografted with human NCI/ADR-RES cells assessed as weight loss at 20 ug administered intratumorally on day 0, 3, 6, 10 and 14 measured on day 10; type: organism-based; conditions: in vivo, other
Outline: (§4)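 NCI/ADR-RES tumor fragments implanted s.c. in the flanks of female athymic nude mice. Randomized at a mean tumor volume of 250 mm3 (range 100−465). Dosing was 20 μg in 200 μL of 10% EtOH/PBS by intratumoral injection on days 0, 3, 6, 10 and 14; vehicle and paclitaxel groups ran alongside. Caliper volume = L×W×H. Mice were euthanized at 1500 mm3. Two-way ANOVA with Tukey post hoc.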

[15] = system: NCI/ADR-RES; assay: Antitumor activity against human NCI/ADR-RES cells xenografted in athymic nude mouse assessed as reduction in tumor growth at 20 ug administered intratumorally on day 0, 3, 6, 10 and 14 measured on day 12 to 14 post dose; type: functional, cell-based; outline: as §4
[16] = system: NCI/ADR-RES; assay: Antitumor activity against human NCI/ADR-RES cells xenografted in athymic nude mouse assessed as reduction in tumor growth at 20 ug administered intratumorally on day day 0, 3, 6, 10 and 14 measured on day 0 post dose; type: functional, cell-based; outline: as §4
[17] = system: Mus musculus; assay: Toxicity in athymic nude mouse xenografted with human NCI/ADR-RES cells assessed as adverse effect at 20 ug administered intratumorally on day 0, 3, 6, 10 and 14 measured on day 12; type: organism-based; conditions: in vivo, other; outline: as §4
[18] = system: NCI/ADR-RES; assay: Antitumor activity against human NCI/ADR-RES cells xenografted in athymic nude mouse assessed as reduction in tumor growth at 20 ug administered intratumorally on day 0, 3, 6, 10 and 14 measured on day 12; type: functional, cell-based; outline: as §4
[19] = system: NCI/ADR-RES; assay: Antitumor activity against human NCI/ADR-RES cells xenografted in athymic nude mouse assessed as time required to show half of the tumors to reach tumor volume <1500 mm3 at 20 ug administered intratumorally on day 0, 3, 6, 10 and 14 measured after 5 days; type: functional; outline: as §4

Compound | Activity [2] | IC50 [3] [nM] | Activity [8] | MTD [9] [mg/kg] | Activity [10] | Activity [11] | other results
CC(=O)O[C@H]1[C@H]2[C@H]([C@@H]3[C@@H](O)[C@@H]4[C@H]([C@H](C)[C@H]5O[C@]56OC(=O)[C@@](C)(O)[C@]46C)[C@@]3(C)[C@H]1OC(C)=O)[C@@H](O)C(=O)[C@H]1C[C@@H]3O[C@@H]3[C@H](OC(C)=O)[C@]21C | inactive | 4.2 | – | – | – | – | Activity [1]: Active
CC(=O)O[C@@H]1[C@H]2[C@H]3[C@H]([C@H](OC(C)=O)[C@H](OC(C)=O)[C@]2(C)[C@H]2[C@H](C)[C@H]4O[C@]45OC(=O)[C@@](C)(O)[C@]5(C)[C@H]12)[C@]1(C)[C@H](C[C@@H]2O[C@@H]2[C@@H]1OC(C)=O)C(=O)[C@@H]3O | Active | 23 | – | – | – | – | –
CC(=O)O[C@H]1C(=O)[C@@]2(C)[C@H]([C@H](OC(=O)c3ccccc3)[C@]3(O)C[C@H](OC(=O)[C@H](O)[C@@H](NC(=O)c4ccccc4)c4ccccc4)C(C)=C1C3(C)C)[C@]1(OC(C)=O)CO[C@@H]1C[C@@H]2O | – | – | – | – | – | – | Activity [4]: inactive; Activity [5]: Active; Activity [6]: inactive
CC(=O)O[C@H]1[C@H]2[C@H]([C@@H]3[C@@H](OC(=O)CC(C)C)[C@@H]4[C@H]([C@H](C)[C@H]5O[C@]56OC(=O)[C@@](C)(O)[C@]46C)[C@@]3(C)[C@H]1OC(C)=O)[C@@H](O)C(=O)[C@H]1C[C@@H]3O[C@@H]3[C@H](OC(C)=O)[C@]21C | inactive | 2.7 | Active | < 10 | Active | Active | Activity [7]: Active; Activity [12]: Active; Activity [13]: <1500 mm3; Activity [14]: Non-Toxic; Activity [15]: Active; Activity [16]: Active
CC(=O)O[C@H]1[C@H]2[C@H]([C@@H]3[C@@H](OC(=O)C(C)C)[C@@H]4[C@H]([C@H](C)[C@H]5O[C@]56OC(=O)[C@@](C)(O)[C@]46C)[C@@]3(C)[C@H]1OC(C)=O)[C@@H](O)C(=O)[C@H]1C[C@@H]3O[C@@H]3[C@H](OC(C)=O)[C@]21C | – | 10.6 | Active | < 10 | Active | Active | –
CC(=O)O[C@H]1[C@H]2[C@H]([C@@H]3[C@@H](OC(=O)C(C)(C)C)[C@@H]4[C@H]([C@H](C)[C@H]5O[C@]56OC(=O)[C@@](C)(O)[C@]46C)[C@@]3(C)[C@H]1OC(C)=O)[C@@H](O)C(=O)[C@H]1C[C@@H]3O[C@@H]3[C@H](OC(C)=O)[C@]21C | – | 4.2 | – | < 10 | Active | Active | –
CC(=O)O[C@H]1[C@H]2[C@H]([C@@H]3[C@@H](OC(=O)C4CC4)[C@@H]4[C@H]([C@H](C)[C@H]5O[C@]56OC(=O)[C@@](C)(O)[C@]46C)[C@@]3(C)[C@H]1OC(C)=O)[C@@H](O)C(=O)[C@H]1C[C@@H]3O[C@@H]3[C@H](OC(C)=O)[C@]21C | – | 27.5 | Active | < 10 | Active | Active | –
CC(=O)O[C@H]1[C@H]2[C@H]([C@@H]3[C@@H](O)[C@@H]4[C@H]([C@H](C)[C@H]5O[C@]56OC(=O)[C@@](C)(O)[C@]46C)[C@@]3(C)[C@H]1OC(C)=O)[C@@H](OC(=O)CC(C)C)C(=O)[C@H]1C[C@@H]3O[C@@H]3[C@H](OC(C)=O)[C@]21C | inactive | 2.4 | Active | < 10 | Active | Active | Activity [17]: Non-Toxic; Activity [18]: Active; Time [19]: 38 days; Activity [15]: Active; Activity [16]: Active
